Results as given in ChEMBL document CHEMBL5724801, “EUbOPEN Chemogenomics Library - Multiplex” (2024).
Where “and” joins values, the source holds several entries; their conditions need not be identical. Equal entries are not always repeated.

Legend:
Assay type in all cases: toxicity, cell-based
Fibroblast = test: Multiplex assay against human fibroblast
Method in brief: (§1)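 Compound was added to live cells that had been stained at seeding with Hoechst33342, BioTracker Green Microtubule Cytoskeleton Dye, MitoTracker Red and Annexin V Alexa Fluor 680, and imaging followed on a CQ1 microscope at 37°C and 5% CO2. CellPathfinder machine-learning gating divided cells into Hoechst high-intensity objects or normal cells, normal cells into healthy, pyknosed or fragmented nuclei, and pyknosed cells into mitotic or apoptotic. Tubulin, mitochondrial-mass and membrane-permeability phenotypes are per cents of healthy-nucleus cells.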

HEK-293T = test: Multiplex assay against HEK293T; settings: human; method in brief: as §1
U2OS = test: Multiplex assay against U2OS; settings: human; method in brief: as §1
[1] = 12 h, 1 µM, compound concentration 1 uM
[2] = 12 h, 10 µM, compound concentration 10 uM
[3] = 24 h, 1 µM, compound concentration 1 uM
[4] = 24 h, 10 µM, compound concentration 10 uM
[5] = 48 h, 1 µM, compound concentration 1 uM
[6] = 48 h, 10 µM, compound concentration 10 uM

## CCn1c(-c2nonc2N)nc2c(C#CC(C)(C)O)ncc(OCC3CCCNC3)c21 (stereo not drawn)
Fibroblast; [1]
  Population Apoptotic (%): 9.09% and 27.03%
  Population Fragmented Nuclei (%): 15.15% and 9.22%
  Population Healthy Nuclei (%): 64.85% and 77.66%
  Population Hoechst High Intensity Objects (%): 0%
  Population Membrane Permeable-Phenotype (%): 4.67% and 1.83%
  Population Mitochondria Different-Phenotype (%): 8.41% and 8.68%
  Population Mitotic Cells (%): 90.91% and 72.97%
  Population Normal (%): 100%
  Population Pyknosed Nuclei (%): 20% and 13.12%
  Population Tubulin-Different-Phenotype (%): 9.35% and 19.63%
  Total Cell Count: 165 and 282
Fibroblast; [2]
  Population Apoptotic (%): 13.33% and 12.2%
  Population Fragmented Nuclei (%): 17.67% and 9.62%
  Population Healthy Nuclei (%): 66.43% and 74.62%
  Population Hoechst High Intensity Objects (%): 0%
  Population Membrane Permeable-Phenotype (%): 6.91% and 2.06%
  Population Mitochondria Different-Phenotype (%): 25% and 13.4%
  Population Mitotic Cells (%): 86.67% and 87.8%
  Population Normal (%): 100%
  Population Pyknosed Nuclei (%): 15.9% and 15.77%
  Population Tubulin-Different-Phenotype (%): 35.64% and 40.21%
  Total Cell Count: 283 and 260
Fibroblast; [3]
  Population Fragmented Nuclei (%): 14.1% and 7.45%
  Population Healthy Nuclei (%): 73.08% and 80.78%
  Population Hoechst High Intensity Objects (%): 0%
  Population Membrane Permeable-Phenotype (%): 0.88% and 1.46%
  Population Mitochondria Different-Phenotype (%): 5.26% and 11.65%
  Population Mitotic Cells (%): 90% and 63.33%
  Population Normal (%): 100%
  Population Pyknosed Nuclei (%): 12.82% and 11.76%
  Total Cell Count: 156 and 255
Fibroblast; [4]
  Population Apoptotic (%): 7.41% and 9.09%
  Population Fragmented Nuclei (%): 24.25% and 15.79%
  Population Healthy Nuclei (%): 61.04% and 77.78%
  Population Hoechst High Intensity Objects (%): 0%
  Population Membrane Permeable-Phenotype (%): 1.79% and 2.26%
  Population Mitotic Cells (%): 92.59% and 90.91%
  Population Normal (%): 100%
  Population Pyknosed Nuclei (%): 14.71% and 6.43%
  Population Tubulin-Different-Phenotype (%): 40.18% and 33.08%
  Total Cell Count: 367 and 342
Fibroblast; [5]
  Population Apoptotic (%): 23.08% and 33.33%
  Population Fragmented Nuclei (%): 5.03% and 4.44%
  Population Healthy Nuclei (%): 86.79% and 87.1%
  Population Hoechst High Intensity Objects (%): 0%
  Population Membrane Permeable-Phenotype (%): 2.9% and 4.63%
  Population Mitotic Cells (%): 76.92% and 66.67%
  Population Normal (%): 100%
  Population Pyknosed Nuclei (%): 8.18% and 8.47%
  Total Cell Count: 159 and 248
Fibroblast; [6]
  Population Apoptotic (%): 30% and 29.41%
  Population Fragmented Nuclei (%): 21.53% and 21.32%
  Population Healthy Nuclei (%): 69.97% and 74.37%
  Population Hoechst High Intensity Objects (%): 0%
  Population Membrane Permeable-Phenotype (%): 1.21% and 0.68%
  Population Mitochondria Different-Phenotype (%): 8.91% and 1.71%
  Population Mitotic Cells (%): 70% and 70.59%
  Population Normal (%): 100%
  Population Pyknosed Nuclei (%): 8.5% and 4.31%
  Population Tubulin-Different-Phenotype (%): 29.55% and 33.11%
  Total Cell Count: 353 and 394
HEK-293T; [1]
  Population Apoptotic (%): 10.29% and 11.11%
  Population Fragmented Nuclei (%): 2.35% and 5.52%
  Population Hoechst High Intensity Objects (%): 0.29% and 0%
  Population Membrane Permeable-Phenotype (%): 0%
  Population Mitochondria Different-Phenotype (%): 31.65% and 45.45%
  Population Mitotic Cells (%): 89.71% and 88.89%
  Population Normal (%): 99.71% and 100%
  Population Pyknosed Nuclei (%): 51.32% and 86.9%
  Total Cell Count: 342 and 145
HEK-293T; [2]
  Population Apoptotic (%): 15.66% and 20.38%
  Population Fragmented Nuclei (%): 0.98% and 2.91%
  Population Hoechst High Intensity Objects (%): 1.92% and 0%
  Population Membrane Permeable-Phenotype (%): 0%
  Population Mitochondria Different-Phenotype (%): 33.96% and 20%
  Population Mitotic Cells (%): 84.34% and 79.62%
  Population Normal (%): 98.08% and 100%
  Population Pyknosed Nuclei (%): 64.5% and 91.28%
  Population Tubulin-Different-Phenotype (%): 48.11% and 40%
  Total Cell Count: 313 and 172
HEK-293T; [3]
  Population Apoptotic (%): 27.07% and 20.59%
  Population Fragmented Nuclei (%): 1.2% and 4.2%
  Population Healthy Nuclei (%): 58.73% and 24.48%
  Population Hoechst High Intensity Objects (%): 0.3% and 0%
  Population Membrane Permeable-Phenotype (%): 1.54% and 0%
  Population Mitochondria Different-Phenotype (%): 34.87% and 20%
  Population Mitotic Cells (%): 72.93% and 79.41%
  Population Normal (%): 99.7% and 100%
  Population Pyknosed Nuclei (%): 40.06% and 71.33%
  Total Cell Count: 333 and 143
HEK-293T; [4]
  Population Apoptotic (%): 43.87% and 34.93%
  Population Fragmented Nuclei (%): 1.02% and 3.07%
  Population Hoechst High Intensity Objects (%): 1.01% and 0%
  Population Membrane Permeable-Phenotype (%): 0%
  Population Mitochondria Different-Phenotype (%): 55.56% and 50%
  Population Mitotic Cells (%): 56.13% and 65.07%
  Population Normal (%): 98.99% and 100%
  Population Pyknosed Nuclei (%): 52.9% and 89.57%
  Population Tubulin-Different-Phenotype (%): 82.22% and 41.67%
  Total Cell Count: 296 and 163
HEK-293T; [5]
  Population Apoptotic (%): 16.67% and 24.05%
  Population Fragmented Nuclei (%): 1.43% and 3.95%
  Population Healthy Nuclei (%): 81.46% and 51.41%
  Population Hoechst High Intensity Objects (%): 0.32% and 0.56%
  Population Membrane Permeable-Phenotype (%): 3.89% and 2.2%
  Population Mitochondria Different-Phenotype (%): 59.34% and 63.74%
  Population Mitotic Cells (%): 83.33% and 75.95%
  Population Normal (%): 99.68% and 99.44%
  Population Pyknosed Nuclei (%): 17.12% and 44.63%
HEK-293T; [6]
  Population Apoptotic (%): 73.58% and 71.96%
  Population Fragmented Nuclei (%): 1.19% and 2.01%
  Population Healthy Nuclei (%): 56.75% and 26.17%
  Population Hoechst High Intensity Objects (%): 1.18% and 0%
  Population Membrane Permeable-Phenotype (%): 2.8% and 0%
  Population Mitochondria Different-Phenotype (%): 97.2% and 92.31%
  Population Mitotic Cells (%): 26.42% and 28.04%
  Population Normal (%): 98.82% and 100%
  Population Pyknosed Nuclei (%): 42.06% and 71.81%
  Population Tubulin-Different-Phenotype (%): 70.63% and 92.31%
  Total Cell Count: 255 and 149
U2OS; [1]
  Population Apoptotic (%): 30.23% and 52.17%
  Population Fragmented Nuclei (%): 3.38% and 1.86%
  Population Healthy Nuclei (%): 85.45% and 83.85%
  Population Hoechst High Intensity Objects (%): 0%
  Population Membrane Permeable-Phenotype (%): 1.22% and 1.48%
  Population Mitochondria Different-Phenotype (%): 0% and 5.93%
  Population Mitotic Cells (%): 69.77% and 47.83%
  Population Normal (%): 100%
  Population Pyknosed Nuclei (%): 11.17% and 14.29%
  Population Tubulin-Different-Phenotype (%): 0.91% and 0.74%
  Total Cell Count: 385 and 161
U2OS; [2]
  Population Apoptotic (%): 37.04% and 27.91%
  Population Fragmented Nuclei (%): 2.62% and 8.28%
  Population Healthy Nuclei (%): 83.2% and 64.33%
  Population Hoechst High Intensity Objects (%): 0%
  Population Membrane Permeable-Phenotype (%): 0.95% and 4.95%
  Population Mitotic Cells (%): 62.96% and 72.09%
  Population Normal (%): 100%
  Population Pyknosed Nuclei (%): 14.17% and 27.39%
  Population Tubulin-Different-Phenotype (%): 2.52% and 4.95%
  Total Cell Count: 381 and 157
U2OS; [3]
  Population Apoptotic (%): 38.6% and 42.86%
  Population Fragmented Nuclei (%): 2.16% and 1.54%
  Population Healthy Nuclei (%): 86.64% and 84.1%
  Population Hoechst High Intensity Objects (%): 0.2% and 0.51%
  Population Membrane Permeable-Phenotype (%): 0.68% and 5.49%
  Population Mitochondria Different-Phenotype (%): 0.23% and 1.83%
  Population Mitotic Cells (%): 61.4% and 57.14%
  Population Normal (%): 99.8% and 99.49%
  Population Pyknosed Nuclei (%): 11.2% and 14.36%
  Population Tubulin-Different-Phenotype (%): 1.36% and 0%
  Total Cell Count: 510 and 196
U2OS; [4]
  Population Apoptotic (%): 44.32% and 50%
  Population Fragmented Nuclei (%): 2.7% and 7.78%
  Population Healthy Nuclei (%): 77.53% and 56.67%
  Population Hoechst High Intensity Objects (%): 0%
  Population Membrane Permeable-Phenotype (%): 0.29% and 0.98%
  Population Mitotic Cells (%): 55.68% and 50%
  Population Normal (%): 100%
  Population Pyknosed Nuclei (%): 19.78% and 35.56%
  Population Tubulin-Different-Phenotype (%): 3.48% and 3.92%
  Total Cell Count: 445 and 180
U2OS; [5]
  Population Apoptotic (%): 50% and 45.16%
  Population Fragmented Nuclei (%): 2.09% and 2.15%
  Population Healthy Nuclei (%): 90.19% and 88.34%
  Population Hoechst High Intensity Objects (%): 0%
  Population Membrane Permeable-Phenotype (%): 1.22% and 1.39%
  Population Mitochondria Different-Phenotype (%): 0% and 4.51%
  Population Mitotic Cells (%): 50% and 54.84%
  Population Normal (%): 100%
  Population Pyknosed Nuclei (%): 7.72% and 9.51%
  Population Tubulin-Different-Phenotype (%): 0.49% and 1.04%
  Total Cell Count: 907 and 326
U2OS; [6]
  Population Apoptotic (%): 65.03% and 83.08%
  Population Fragmented Nuclei (%): 6.86% and 8.16%
  Population Healthy Nuclei (%): 71.34% and 58.67%
  Population Hoechst High Intensity Objects (%): 0%
  Population Membrane Permeable-Phenotype (%): 1.71% and 7.83%
  Population Mitochondria Different-Phenotype (%): 0.64% and 7.83%
  Population Mitotic Cells (%): 34.97% and 16.92%
  Population Normal (%): 100%
  Population Pyknosed Nuclei (%): 21.8% and 33.16%
  Population Tubulin-Different-Phenotype (%): 2.56% and 7.83%
